{
  "source": "ChEMBL document CHEMBL2346629",
  "about": "“Discovery and characterization of novel allosteric FAK inhibitors” (Eur J Med Chem, 2013)",
  "key": {"[1]": {"biological_target": "G protein-coupled receptor kinase 6 (Homo sapiens) (UniProt P43250)", "sequence (P43250 whole entry, looked up)": "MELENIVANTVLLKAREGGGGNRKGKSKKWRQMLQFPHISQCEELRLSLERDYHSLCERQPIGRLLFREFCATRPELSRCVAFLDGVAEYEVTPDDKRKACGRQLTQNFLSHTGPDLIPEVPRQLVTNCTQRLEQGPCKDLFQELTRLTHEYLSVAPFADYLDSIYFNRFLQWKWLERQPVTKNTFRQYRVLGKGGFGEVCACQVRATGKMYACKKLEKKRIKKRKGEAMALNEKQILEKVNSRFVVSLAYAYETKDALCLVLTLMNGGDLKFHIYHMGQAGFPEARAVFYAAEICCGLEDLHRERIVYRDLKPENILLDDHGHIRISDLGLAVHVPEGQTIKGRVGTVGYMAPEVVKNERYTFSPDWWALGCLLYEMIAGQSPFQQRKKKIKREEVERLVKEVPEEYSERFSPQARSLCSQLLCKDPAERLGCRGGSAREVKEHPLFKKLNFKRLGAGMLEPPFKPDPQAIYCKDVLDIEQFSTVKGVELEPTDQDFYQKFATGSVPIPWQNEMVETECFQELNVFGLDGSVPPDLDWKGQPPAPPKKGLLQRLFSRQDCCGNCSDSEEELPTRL", "assay": "Inhibition of GRK6 (unknown origin) using [gamma-33P]ATP assessed as residual activity at 3 uM", "method_in_brief": "(§1)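 Radiometric kinase profiling service covering 288 kinases (261 wild-type, 27 mutant). Inhibition was read as incorporation from [γ-³³P]ATP.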"}, "[2]": {"system": "Epidermal growth factor receptor (Homo sapiens), P00533 [L861Q]", "assay": "Inhibition of EGFR L861Q mutant(unknown origin) using [gamma-33P]ATP assessed as residual activity at 3 uM", "format": "protein assay", "method_in_brief": "(§2)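 Reaction Biology HotSpot radiometric profiling panel of 288 kinases (261 wild-type, 27 mutant). Kinase activity was read out by incorporation of [γ-33P]ATP.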"}, "[3]": {"biological_target": "Myosin light chain kinase, smooth muscle (Homo sapiens, UniProt Q15746)", "assay": "Inhibition of MLCK (unknown origin) using [gamma-33P]ATP assessed as residual activity at 3 uM", "method_in_brief": "(§3)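 Contract radiometric panel screen of 288 kinases (261 wild-type, 27 mutant). Inhibition was read by [gamma-33P]ATP radioactivity incorporation.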"}, "[4]": {"biological_target": "Dual specificity mitogen-activated protein kinase kinase 2 (Homo sapiens) (UniProt P36507)", "assay": "Inhibition of MEK2 (unknown origin) using [gamma-33P]ATP assessed as residual activity at 3 uM", "method_in_brief": "as §3"}, "[5]": {"biological_target": "Tyrosine-protein kinase Fer (Homo sapiens) (UniProt P16591)", "assay": "Inhibition of FER (unknown origin) using [gamma-33P]ATP assessed as residual activity at 3 uM", "method_in_brief": "as §2"}, "[6]": {"biological_target": "Protein kinase C epsilon type (Homo sapiens) (UniProt Q02156)", "assay": "Inhibition of PKCepsilon (unknown origin) using [gamma-33P]ATP assessed as residual activity at 3 uM"}, "[7]": {"biological_target": "Death-associated protein kinase 3 (Homo sapiens) (UniProt O43293)", "assay": "Inhibition of ZIPK (unknown origin) using [gamma-33P]ATP assessed as residual activity at 3 uM"}, "[8]": {"biological_target": "Tyrosine-protein kinase HCK (Homo sapiens) (UniProt P08631)", "sequence (P08631 2-526 limits assumed)": "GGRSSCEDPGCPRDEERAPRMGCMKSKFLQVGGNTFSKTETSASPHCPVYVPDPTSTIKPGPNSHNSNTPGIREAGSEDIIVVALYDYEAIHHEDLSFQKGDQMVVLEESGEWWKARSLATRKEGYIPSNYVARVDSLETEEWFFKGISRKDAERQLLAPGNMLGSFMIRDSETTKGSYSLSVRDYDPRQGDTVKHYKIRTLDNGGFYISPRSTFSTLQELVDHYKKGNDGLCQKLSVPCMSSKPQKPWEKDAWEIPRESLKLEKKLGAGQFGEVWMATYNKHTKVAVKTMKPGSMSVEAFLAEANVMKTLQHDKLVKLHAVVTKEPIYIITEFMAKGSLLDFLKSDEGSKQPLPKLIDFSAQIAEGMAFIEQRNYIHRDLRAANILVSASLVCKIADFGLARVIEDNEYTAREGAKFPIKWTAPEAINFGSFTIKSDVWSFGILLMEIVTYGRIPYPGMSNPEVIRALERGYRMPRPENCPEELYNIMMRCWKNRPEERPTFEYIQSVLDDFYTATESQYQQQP", "assay": "Inhibition of HCK (unknown origin) using [gamma-33P]ATP assessed as residual activity at 3 uM", "method_in_brief": "as §1"}, "[9]": {"system": "Proto-oncogene tyrosine-protein kinase receptor Ret (Homo sapiens), P07949 [V804M]", "assay": "Inhibition of RET V804M mutant (unknown origin) using [gamma-33P]ATP assessed as residual activity at 3 uM"}, "[10]": {"system": "Platelet-derived growth factor receptor alpha (Homo sapiens), P16234 [T674I]", "assay": "Inhibition of PDGFRa T674I mutant (unknown origin) using [gamma-33P]ATP assessed as residual activity at 3 uM"}, "[11]": {"biological_target": "Insulin receptor-related protein (Homo sapiens) (UniProt P14616)", "assay": "Inhibition of IRR (unknown origin) using [gamma-33P]ATP assessed as residual activity at 3 uM", "method_in_brief": "as §1"}, "[12]": {"biological_target": "Beta-adrenergic receptor kinase 1 (Homo sapiens) (UniProt P25098)", "assay": "Inhibition of GRK2 (unknown origin) using [gamma-33P]ATP assessed as residual activity at 3 uM", "method_in_brief": "as §1"}, "[13]": {"biological_target": "Serine/threonine-protein kinase Nek6 (Homo sapiens) (UniProt Q9HC98)", "sequence (Q9HC98 whole entry)": "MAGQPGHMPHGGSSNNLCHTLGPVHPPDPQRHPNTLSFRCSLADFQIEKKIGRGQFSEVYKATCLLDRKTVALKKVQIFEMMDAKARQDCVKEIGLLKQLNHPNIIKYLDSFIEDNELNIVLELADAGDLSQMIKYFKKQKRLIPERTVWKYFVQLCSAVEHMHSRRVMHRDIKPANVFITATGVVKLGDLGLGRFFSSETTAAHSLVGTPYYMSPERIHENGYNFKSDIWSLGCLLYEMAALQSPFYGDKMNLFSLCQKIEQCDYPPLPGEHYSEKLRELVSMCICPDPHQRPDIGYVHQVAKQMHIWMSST", "assay": "Inhibition of NEK6 (unknown origin) using [gamma-33P]ATP assessed as residual activity at 3 uM"}, "[14]": {"biological_target": "Phosphorylase b kinase gamma catalytic chain, liver/testis isoform (Homo sapiens) (UniProt P15735)", "sequence (P15735 whole entry, canonical isoform)": "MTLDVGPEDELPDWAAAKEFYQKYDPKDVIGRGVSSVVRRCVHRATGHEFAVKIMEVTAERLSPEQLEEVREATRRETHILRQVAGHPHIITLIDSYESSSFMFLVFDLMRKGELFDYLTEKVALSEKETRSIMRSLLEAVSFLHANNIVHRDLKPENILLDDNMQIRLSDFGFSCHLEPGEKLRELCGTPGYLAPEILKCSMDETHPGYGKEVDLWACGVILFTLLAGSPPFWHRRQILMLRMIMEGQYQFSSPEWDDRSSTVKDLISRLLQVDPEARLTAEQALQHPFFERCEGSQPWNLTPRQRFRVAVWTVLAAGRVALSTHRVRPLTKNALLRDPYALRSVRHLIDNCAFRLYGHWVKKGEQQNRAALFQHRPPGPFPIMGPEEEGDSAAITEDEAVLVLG", "assay": "Inhibition of PHKg2 (unknown origin) using [gamma-33P]ATP assessed as residual activity at 3 uM"}, "[15]": {"biological_target": "Protein kinase C eta type (Homo sapiens) (UniProt P24723)", "assay": "Inhibition of PKCeta (unknown origin) using [gamma-33P]ATP assessed as residual activity at 3 uM"}, "[16]": {"biological_target": "Tyrosine-protein kinase receptor UFO (Homo sapiens) (UniProt P30530)", "assay": "Inhibition of AXL (unknown origin) using [gamma-33P]ATP assessed as residual activity at 3 uM", "method_in_brief": "(§4)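 Radiometric profiling across 288 kinases (261 wild-type, 27 mutant), run as an outsourced service. Inhibition read out as [gamma-33P]ATP incorporation into substrate.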"}, "[17]": {"biological_target": "Mitogen-activated protein kinase 8 (Homo sapiens) (UniProt P45983)", "assay": "Inhibition of JNK1a1 (unknown origin) using [gamma-33P]ATP assessed as residual activity at 3 uM", "method_in_brief": "as §1"}, "[18]": {"biological_target": "Serine/threonine-protein kinase Nek1 (Homo sapiens) (UniProt Q96PY6)", "assay": "Inhibition of NEK1 (unknown origin) using [gamma-33P]ATP assessed as residual activity at 3 uM"}, "[19]": {"biological_target": "Cyclin-dependent kinase 1/cyclin B1 (Homo sapiens) (UniProt P06493+P14635)", "assay": "Inhibition of CDK1/cyclinB (unknown origin) using [gamma-33P]ATP assessed as residual activity at 3 uM", "format": "protein-complex assay", "method_in_brief": "as §4"}, "[20]": {"biological_target": "Homeodomain-interacting protein kinase 2 (Homo sapiens) (UniProt Q9H2X6)", "assay": "Inhibition of HIPK2 (unknown origin) using [gamma-33P]ATP assessed as residual activity at 3 uM", "method_in_brief": "as §1"}, "[21]": {"biological_target": "Tyrosine-protein kinase SYK (Homo sapiens) (UniProt P43405)", "assay": "Inhibition of SYK (unknown origin) using [gamma-33P]ATP assessed as residual activity at 3 uM"}, "[22]": {"biological_target": "Tyrosine-protein kinase Fgr (Homo sapiens, UniProt P09769)", "assay": "Inhibition of FGR (unknown origin) using [gamma-33P]ATP assessed as residual activity at 3 uM"}, "[23]": {"biological_target": "G protein-coupled receptor kinase 4 (Homo sapiens) (UniProt P32298)", "sequence (P32298 whole entry, looked up)": "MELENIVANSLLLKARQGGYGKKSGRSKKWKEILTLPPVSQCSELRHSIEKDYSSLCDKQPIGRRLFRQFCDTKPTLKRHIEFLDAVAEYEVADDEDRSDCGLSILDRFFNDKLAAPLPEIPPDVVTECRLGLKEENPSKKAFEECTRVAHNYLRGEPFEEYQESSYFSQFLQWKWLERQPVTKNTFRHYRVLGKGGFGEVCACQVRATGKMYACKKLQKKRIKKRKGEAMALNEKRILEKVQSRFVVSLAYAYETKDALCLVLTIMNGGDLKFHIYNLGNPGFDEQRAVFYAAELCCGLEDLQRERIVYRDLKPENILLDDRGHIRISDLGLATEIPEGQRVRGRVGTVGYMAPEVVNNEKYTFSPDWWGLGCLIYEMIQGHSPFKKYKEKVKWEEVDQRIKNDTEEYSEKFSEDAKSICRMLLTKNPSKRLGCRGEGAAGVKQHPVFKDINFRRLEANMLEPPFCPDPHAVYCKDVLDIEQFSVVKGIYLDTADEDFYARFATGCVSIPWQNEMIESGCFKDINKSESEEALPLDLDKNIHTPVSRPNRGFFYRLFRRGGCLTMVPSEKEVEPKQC", "assay": "Inhibition of GRK4 (unknown origin) using [gamma-33P]ATP assessed as residual activity at 3 uM", "method_in_brief": "as §1"}, "[24]": {"biological_target": "Serine/threonine-protein kinase 26 (Homo sapiens) (UniProt Q9P289)", "assay": "Inhibition of MST4 (unknown origin) using [gamma-33P]ATP assessed as residual activity at 3 uM"}, "[25]": {"biological_target": "Mitogen-activated protein kinase 11 (Homo sapiens) (UniProt Q15759)", "sequence (Q15759 whole entry)": "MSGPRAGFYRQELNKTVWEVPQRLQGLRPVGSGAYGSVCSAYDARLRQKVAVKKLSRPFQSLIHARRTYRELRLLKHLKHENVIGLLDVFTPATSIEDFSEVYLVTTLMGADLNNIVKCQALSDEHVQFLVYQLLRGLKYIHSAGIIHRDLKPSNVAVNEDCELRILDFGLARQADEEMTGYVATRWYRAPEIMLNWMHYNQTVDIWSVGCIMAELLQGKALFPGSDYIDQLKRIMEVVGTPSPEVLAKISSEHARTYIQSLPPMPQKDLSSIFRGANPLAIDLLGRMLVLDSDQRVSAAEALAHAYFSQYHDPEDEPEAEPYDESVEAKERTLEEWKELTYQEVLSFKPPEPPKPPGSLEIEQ", "assay": "Inhibition of P38b (unknown origin) using [gamma-33P]ATP assessed as residual activity at 3 uM"}, "[26]": {"biological_target": "Ribosomal protein S6 kinase alpha-1 (Homo sapiens) (UniProt Q15418)", "sequence (Q15418 whole entry)": "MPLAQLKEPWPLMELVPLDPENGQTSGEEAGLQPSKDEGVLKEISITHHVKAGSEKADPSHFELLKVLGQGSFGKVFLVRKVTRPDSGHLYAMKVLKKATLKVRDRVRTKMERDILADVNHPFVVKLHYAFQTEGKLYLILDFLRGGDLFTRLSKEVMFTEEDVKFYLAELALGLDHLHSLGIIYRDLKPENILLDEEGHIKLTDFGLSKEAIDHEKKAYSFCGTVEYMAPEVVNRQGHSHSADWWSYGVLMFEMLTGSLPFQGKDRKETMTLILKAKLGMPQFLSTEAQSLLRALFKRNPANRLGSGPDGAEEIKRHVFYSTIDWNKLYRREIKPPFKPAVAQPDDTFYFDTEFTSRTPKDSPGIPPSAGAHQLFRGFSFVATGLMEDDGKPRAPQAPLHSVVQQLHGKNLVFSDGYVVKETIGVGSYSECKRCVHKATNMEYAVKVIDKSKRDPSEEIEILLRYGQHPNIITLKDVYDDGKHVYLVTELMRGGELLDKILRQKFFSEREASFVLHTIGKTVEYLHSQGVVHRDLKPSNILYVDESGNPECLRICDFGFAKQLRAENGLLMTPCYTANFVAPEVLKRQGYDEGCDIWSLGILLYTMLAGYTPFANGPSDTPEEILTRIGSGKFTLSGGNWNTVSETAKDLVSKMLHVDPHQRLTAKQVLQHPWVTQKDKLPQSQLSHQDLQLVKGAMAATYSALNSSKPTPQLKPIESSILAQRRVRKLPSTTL", "assay": "Inhibition of RSK1 (unknown origin) using [gamma-33P]ATP assessed as residual activity at 3 uM"}, "[27]": {"biological_target": "Mitogen-activated protein kinase kinase kinase 14 (Homo sapiens) (UniProt Q99558)", "assay": "Inhibition of NIK (unknown origin) using [gamma-33P]ATP assessed as residual activity at 3 uM"}, "[28]": {"biological_target": "MAP/microtubule affinity-regulating kinase 3 (Homo sapiens) (UniProt P27448)", "assay": "Inhibition of MARK3 (unknown origin) using [gamma-33P]ATP assessed as residual activity at 3 uM", "method_in_brief": "as §3"}, "[29]": {"biological_target": "Serine/threonine-protein kinase D1 (Homo sapiens) (UniProt Q15139)", "sequence (Q15139 whole entry)": "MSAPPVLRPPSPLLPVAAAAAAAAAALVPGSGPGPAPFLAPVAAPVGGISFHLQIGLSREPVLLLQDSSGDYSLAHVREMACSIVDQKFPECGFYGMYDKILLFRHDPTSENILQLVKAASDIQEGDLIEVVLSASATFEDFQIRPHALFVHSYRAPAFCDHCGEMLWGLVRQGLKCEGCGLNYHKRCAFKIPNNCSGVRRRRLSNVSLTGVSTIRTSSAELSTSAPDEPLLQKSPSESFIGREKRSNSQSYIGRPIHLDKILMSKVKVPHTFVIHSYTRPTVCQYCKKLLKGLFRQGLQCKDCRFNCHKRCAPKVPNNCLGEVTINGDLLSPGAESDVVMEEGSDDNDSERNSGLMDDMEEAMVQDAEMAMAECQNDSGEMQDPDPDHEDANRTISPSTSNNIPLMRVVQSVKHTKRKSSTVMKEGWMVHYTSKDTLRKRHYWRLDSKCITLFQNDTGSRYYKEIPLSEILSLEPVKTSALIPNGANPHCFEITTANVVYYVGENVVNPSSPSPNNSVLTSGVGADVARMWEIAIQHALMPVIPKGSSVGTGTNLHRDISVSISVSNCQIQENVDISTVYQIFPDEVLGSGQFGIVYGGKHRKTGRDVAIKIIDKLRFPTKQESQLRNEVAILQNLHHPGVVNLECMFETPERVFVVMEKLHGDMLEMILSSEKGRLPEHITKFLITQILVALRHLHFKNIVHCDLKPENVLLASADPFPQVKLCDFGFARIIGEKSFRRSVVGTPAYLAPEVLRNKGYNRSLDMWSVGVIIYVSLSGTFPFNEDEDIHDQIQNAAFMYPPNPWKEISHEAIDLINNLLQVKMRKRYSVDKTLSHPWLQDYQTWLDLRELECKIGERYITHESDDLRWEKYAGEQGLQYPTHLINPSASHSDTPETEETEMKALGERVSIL", "assay": "Inhibition of PKCmu (unknown origin) using [gamma-33P]ATP assessed as residual activity at 3 uM"}, "[30]": {"biological_target": "Ribosomal protein S6 kinase alpha-6 (Homo sapiens) (UniProt Q9UK32)", "assay": "Inhibition of RSK4 (unknown origin) using [gamma-33P]ATP assessed as residual activity at 3 uM"}, "[31]": {"biological_target": "Rhodopsin kinase GRK7 (Homo sapiens) (UniProt Q8WTQ7)", "sequence (Q8WTQ7 whole entry)": "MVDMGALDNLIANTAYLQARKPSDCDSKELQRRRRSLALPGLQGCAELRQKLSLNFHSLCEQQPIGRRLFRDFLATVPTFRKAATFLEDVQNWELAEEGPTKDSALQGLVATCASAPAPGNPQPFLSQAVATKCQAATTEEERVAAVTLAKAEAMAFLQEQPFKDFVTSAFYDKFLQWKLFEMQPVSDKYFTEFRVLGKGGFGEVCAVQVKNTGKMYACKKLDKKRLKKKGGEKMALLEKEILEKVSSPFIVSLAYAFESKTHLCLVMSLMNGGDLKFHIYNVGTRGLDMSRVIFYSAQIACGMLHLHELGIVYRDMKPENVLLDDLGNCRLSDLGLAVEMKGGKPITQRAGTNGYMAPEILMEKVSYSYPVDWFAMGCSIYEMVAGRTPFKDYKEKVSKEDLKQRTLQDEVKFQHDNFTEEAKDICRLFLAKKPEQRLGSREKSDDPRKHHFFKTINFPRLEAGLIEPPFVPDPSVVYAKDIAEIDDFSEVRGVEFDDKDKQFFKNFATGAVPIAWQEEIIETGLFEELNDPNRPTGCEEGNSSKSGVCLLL", "assay": "Inhibition of GRK7 (unknown origin) using [gamma-33P]ATP assessed as residual activity at 3 uM", "method_in_brief": "as §1"}},
  "data": [
    {"smiles": "CCc1ccc(-c2ccc3c(c2)-c2[nH]ncc2S(=O)(=O)N3C)cc1", "values": [
      {"measurement": "Activity", "setting": "[1]", "value": 97, "unit": "%"},
      {"measurement": "Activity", "setting": "[2]", "value": 106, "unit": "%"},
      {"measurement": "Activity", "setting": "[3]", "value": 45, "unit": "%"},
      {"measurement": "Activity", "setting": "[4]", "value": 89, "unit": "%"},
      {"measurement": "Activity", "setting": "[5]", "value": 96, "unit": "%"},
      {"measurement": "Activity", "setting": "[6]", "value": 97, "unit": "%"},
      {"measurement": "Activity", "setting": "[7]", "value": 97, "unit": "%"},
      {"measurement": "Activity", "setting": "[8]", "value": 74, "unit": "%"},
      {"measurement": "Activity", "setting": "[9]", "value": 91, "unit": "%"},
      {"measurement": "Activity", "setting": "[10]", "value": 91, "unit": "%"},
      {"measurement": "Activity", "setting": "[11]", "value": 100, "unit": "%"},
      {"measurement": "Activity", "setting": "[12]", "value": 98, "unit": "%"},
      {"measurement": "Activity", "setting": "[13]", "value": 94, "unit": "%"},
      {"measurement": "Activity", "setting": "[14]", "value": 85, "unit": "%"},
      {"measurement": "Activity", "setting": "[15]", "value": 93, "unit": "%"},
      {"measurement": "Activity", "setting": "[16]", "value": 89, "unit": "%"},
      {"measurement": "Activity", "setting": "[17]", "value": 101, "unit": "%"},
      {"measurement": "Activity", "setting": "[18]", "value": 87, "unit": "%"},
      {"measurement": "Activity", "setting": "[19]", "value": 83, "unit": "%"},
      {"measurement": "Activity", "setting": "[20]", "value": 101, "unit": "%"},
      {"measurement": "Activity", "setting": "[21]", "value": 72, "unit": "%"},
      {"measurement": "Activity", "setting": "[22]", "value": 47, "unit": "%"},
      {"measurement": "Activity", "setting": "[23]", "value": 94, "unit": "%"},
      {"measurement": "Activity", "setting": "[24]", "value": 98, "unit": "%"},
      {"measurement": "Activity", "setting": "[25]", "value": 103, "unit": "%"},
      {"measurement": "Activity", "setting": "[26]", "value": 96, "unit": "%"},
      {"measurement": "Activity", "setting": "[27]", "value": 89, "unit": "%"},
      {"measurement": "Activity", "setting": "[28]", "value": 96, "unit": "%"},
      {"measurement": "Activity", "setting": "[29]", "value": 93, "unit": "%"},
      {"measurement": "Activity", "setting": "[30]", "value": 101, "unit": "%"},
      {"measurement": "Activity", "setting": "[31]", "value": 85, "unit": "%"}
    ]}
  ]
}
